{"data": "Results from different studies", "RPS6KA1": "Ribosomal protein S6 kinase alpha-1 (RPS6KA1, Homo sapiens, UniProt Q15418)", "RPS6KA1 N-terminal kinase domain": "Ribosomal protein S6 kinase alpha-1, N-terminal kinase domain (RPS6KA1, Homo sapiens, UniProt Q15418)", "RPS6KA1 C-terminal kinase domain": "Ribosomal protein S6 kinase alpha-1, C-terminal kinase domain (RPS6KA1, Homo sapiens, UniProt Q15418)", "note": "Each line is one published result; the experiments were not run side by side."}
{"SMILES": "COc1cc(Nc2cnc(C#N)c(O[C@H](C)CN(C)C)n2)ncc1-c1cnn(C)c1", "target": "RPS6KA1", "assay": "enzyme activity, inhibitor, radiometric", "conditions": "1 µM", "quantity": "remaining activity", "result": "4%"}
{"SMILES": "N#CC1(c2ccccn2)CCN(Cc2cc(C(=O)N3CCCC3)c(=O)n3ccccc23)CC1", "target": "RPS6KA1 N-terminal kinase domain", "assay": "cell-free assay, competition with immobilised ligand", "conditions": "1 µM", "quantity": "remaining binding", "result": "100%"}
{"SMILES": "Nc1nc(Nc2ccccc2)sc1C(=O)c1c(F)cccc1F", "target": "RPS6KA1", "assay": "enzyme activity, inhibitor", "conditions": "10 µM", "quantity": "remaining activity", "result": "29%"}
{"SMILES": "c1cnn2ncc(-c3ccnc(N4CCC45COC5)n3)c2c1", "target": "RPS6KA1 C-terminal kinase domain", "assay": "binding, competition with immobilised ligand", "conditions": "1 µM", "quantity": "remaining binding", "result": "56%"}
{"SMILES": "Oc1cccc(-c2nc(N3CCOCC3)c3oc4ncccc4c3n2)c1", "target": "RPS6KA1", "assay": "enzyme activity, inhibitor", "conditions": "10 µM", "quantity": "remaining activity", "result": "101%"}
{"SMILES": "CNc1cc(Oc2cc(C(=O)Nc3cc(N4CCN(C)CC4)cc(C(F)(F)F)c3)ccc2C)ncn1", "target": "RPS6KA1 C-terminal kinase domain", "assay": "target engagement in cells, inhibitor, chemoproteomics", "system": "Huh-7", "conditions": "1 µM", "quantity": "inhibition", "result": "-27.6%"}
{"SMILES": "CNC(=O)c1cc(Oc2ccc(NC(=O)Nc3ccc(Cl)c(C(F)(F)F)c3)cc2)ccn1", "target": "RPS6KA1", "assay": "enzyme activity, inhibitor", "conditions": "10 µM", "quantity": "inhibition", "result": "25%"}
{"SMILES": "N#CCCc1ccc2c(c1)-c1[nH]c3ccc([N+](=O)[O-])cc3c1CC(=O)N2", "target": "RPS6KA1", "assay": "cell-free assay", "conditions": "0.5 µM", "quantity": "remaining signal", "result": "59.9%"}
{"SMILES": "COc1cc2ncnc(Nc3ccc(Oc4ccccc4)c(C)c3C)c2cc1OC", "target": "RPS6KA1", "assay": "enzyme activity, inhibitor", "conditions": "1 µM", "quantity": "inhibition", "result": "-2%"}
{"SMILES": "COc1cccc2c(NCc3ccccc3)nc(-n3c(N)nc4ccccc43)nc12", "target": "RPS6KA1 C-terminal kinase domain", "assay": "target engagement in cells, inhibitor, chemoproteomics", "conditions": "20 mM", "quantity": "inhibition", "result": "1%"}
{"SMILES": "Cn1cncc1C1=CN(c2ncnc3[nH]cnc23)CCS1", "target": "RPS6KA1", "assay": "enzyme activity, inhibitor, radiometric", "conditions": "2 µM", "quantity": "inhibition", "result": "82%"}
{"SMILES": "O=C(Nc1cnn(-c2csc(C(=O)NC3COC3)c2)c1)Nc1ccccc1Cl", "target": "RPS6KA1", "assay": "enzyme activity, inhibitor", "conditions": "5 µM", "quantity": "remaining activity", "result": "92.4%"}
{"SMILES": "Nc1ncnc2occ(-c3ccc(NC(=O)Nc4cc(C(F)(F)F)ccc4F)cc3)c12", "target": "RPS6KA1 N-terminal kinase domain", "assay": "cell-free assay, inhibitor", "conditions": "20 µM", "quantity": "remaining signal", "result": "2%"}
{"SMILES": "Nc1nc(NC2CCCCC2)sc1C(=O)c1ccccc1", "target": "RPS6KA1", "assay": "enzyme activity, inhibitor", "conditions": "10 µM", "quantity": "remaining activity", "result": "67%"}
{"SMILES": "Cc1cc(NC(=O)c2cccc3cc(-c4cccc5[nH]nc(N)c45)ccc23)ccc1F", "target": "RPS6KA1", "assay": "enzyme activity, inhibitor", "conditions": "0.1 µM", "quantity": "activity vs control", "result": "115%"}
{"SMILES": "COc1cc2ncnc(Nc3ccc(F)c(Cl)c3)c2cc1OCCCN1CCOCC1", "target": "RPS6KA1", "assay": "cell-free assay", "conditions": "0.5 µM", "quantity": "remaining signal", "result": "97.3%"}
{"SMILES": "N[C@@H]1CCN(c2nccc(-c3cnn4ncccc34)n2)C1", "target": "RPS6KA1 C-terminal kinase domain", "assay": "binding, competition with immobilised ligand", "conditions": "1 µM", "quantity": "remaining binding", "result": "100%"}
{"SMILES": "C#Cc1cccc(Nc2ncnc3cc(OCCOC)c(OCCOC)cc23)c1", "target": "RPS6KA1", "assay": "cell-free assay", "conditions": "0.5 µM", "quantity": "remaining signal", "result": "97.6%"}
{"SMILES": "Cc1ccc(C(=O)Nc2ccc(CN3CCN(C)CC3)c(C(F)(F)F)c2)cc1C#Cc1cnc2cccnn12", "target": "RPS6KA1", "assay": "enzyme activity, inhibitor", "conditions": "23.5 nM", "quantity": "remaining activity", "result": "80%"}
{"SMILES": "C[S+]([O-])c1ccc(-c2nc(-c3ccncc3)c(-c3ccc(F)cc3)[nH]2)cc1 (centres unmarked)", "target": "RPS6KA1", "assay": "cell-free assay", "conditions": "0.5 µM", "quantity": "remaining signal", "result": "99.9%"}
{"SMILES": "Cc1cnc(NC2CCOCC2)nc1-n1cnc(C(=O)NC(CN)c2cc(F)cc(Cl)c2)c1 (centres unmarked)", "target": "RPS6KA1", "assay": "enzyme activity, inhibitor, radiometric", "conditions": "1 µM", "quantity": "remaining activity", "result": "44%"}
{"SMILES": "CN1CC(Oc2cnc(C#N)cc2-c2ccn3nc(NC(=O)C4CC4)cc3c2)C1", "target": "RPS6KA1", "assay": "enzyme activity, inhibitor", "conditions": "1 µM", "quantity": "inhibition", "result": "31%"}
{"SMILES": "CC/C(=N\\NC(=O)NCc1cccc(O)c1)c1ccc(O)c(C)c1O", "target": "RPS6KA1", "assay": "enzyme activity, inhibitor", "conditions": "0.1 µM", "quantity": "inhibition", "result": "72.1%"}
{"SMILES": "Nc1cnc(N2CCc3cc(S(=O)(=O)Nc4c(F)cc(Cl)cc4F)cc(N4CCCC4=O)c32)nc1", "target": "RPS6KA1 N-terminal kinase domain", "assay": "cell-free assay, competition with immobilised ligand", "conditions": "1 µM", "quantity": "remaining binding", "result": "93%"}
{"SMILES": "CCN(CC)c1ccc(C2=NNC(=O)CC2C)cc1[N+](=O)[O-] (centres unmarked)", "target": "RPS6KA1", "assay": "enzyme activity, inhibitor", "conditions": "10 µM", "quantity": "remaining activity", "result": "101%"}
{"SMILES": "Cc1cnn2ncc(-c3ccnc(N(C)C)n3)c2c1", "target": "RPS6KA1 C-terminal kinase domain", "assay": "binding, competition with immobilised ligand", "conditions": "1 µM", "quantity": "remaining binding", "result": "64%"}
{"SMILES": "Nc1nc(Nc2ccc(S(N)(=O)=O)cc2)nn1C(=O)c1c(F)cccc1F", "target": "RPS6KA1", "assay": "cell-free assay", "conditions": "0.5 µM", "quantity": "remaining signal", "result": "42.1%"}
{"SMILES": "CCC(=O)N[C@@H]1CC[C@H](C(=O)N(C)c2ccc(-c3nc4ccccc4o3)cc2)C1", "target": "RPS6KA1 N-terminal kinase domain", "assay": "cell-free assay, competition with immobilised ligand", "conditions": "1 µM", "quantity": "remaining binding", "result": "100%"}
{"SMILES": "Cc1ccc(Nc2nccc(N(C)c3ccc4c(C)n(C)nc4c3)n2)cc1S(N)(=O)=O", "target": "RPS6KA1", "assay": "enzyme activity, inhibitor", "conditions": "0.5 µM", "quantity": "remaining activity", "result": "92.8%"}
{"SMILES": "CN(c1ncccc1CNc1nc(Nc2ccc3c(c2)CC(=O)N3)ncc1C(F)(F)F)S(C)(=O)=O", "target": "RPS6KA1", "assay": "enzyme activity, inhibitor", "conditions": "1 µM", "quantity": "inhibition", "result": "84.8%"}
{"SMILES": "CNC(=O)c1ccc(Nc2ncc(C(F)(F)F)c(NCc3nccnc3N(C)S(C)(=O)=O)n2)cc1", "target": "RPS6KA1 C-terminal kinase domain", "assay": "cell-free assay, competition with immobilised ligand", "conditions": "0.1 µM", "quantity": "remaining binding", "result": "71%"}
{"SMILES": "CCCOc1ccc(OC)c(F)c1C(=O)c1ccc(C(=O)N[C@@H]2CNC[C@H]2NC(=O)c2ccc3[nH]ncc3c2)cc1", "target": "RPS6KA1", "assay": "enzyme activity, inhibitor", "conditions": "10 µM", "quantity": "remaining activity", "result": "29%"}
{"SMILES": "CC1CCCN1c1nccc(-c2cnn3ncccc23)n1 (centres unmarked)", "target": "RPS6KA1 C-terminal kinase domain", "assay": "binding, competition with immobilised ligand", "conditions": "1 µM", "quantity": "remaining binding", "result": "77%"}
{"SMILES": "CC(=O)c1c(NS(C)(=O)=O)c2cc(-c3ccc(Cl)cc3)c(-c3ccc(Cl)cc3Cl)nc2n(C)c1=O", "target": "RPS6KA1 N-terminal kinase domain", "assay": "cell-free assay, competition with immobilised ligand", "conditions": "1 µM", "quantity": "remaining binding", "result": "93%"}
{"SMILES": "c1ccc(CNc2nc(N3CCOc4ccccc43)nc3c2CCCC3)cc1", "target": "RPS6KA1 C-terminal kinase domain", "assay": "target engagement in cells, inhibitor, chemoproteomics", "conditions": "20 mM", "quantity": "inhibition", "result": "-6.9%"}
{"SMILES": "COc1ccc2c(c1)O[C@@H](c1ccc(OC)c(OC)c1)C[C@H]2NC(=O)C1(c2ccc3c(c2)OC(F)(F)O3)CC1", "target": "RPS6KA1 C-terminal kinase domain", "assay": "cell-free assay, competition with immobilised ligand", "conditions": "1 µM", "quantity": "remaining binding", "result": "85%"}
{"SMILES": "CC(C)(C)c1nc2c(s1)c1nc(N)ncc1c1ccc(NS(=O)(=O)c3c(F)cccc3F)c(F)c12", "target": "RPS6KA1", "assay": "enzyme activity, inhibitor, radiometric", "conditions": "1 µM", "quantity": "remaining activity", "result": "107%"}
{"SMILES": "O=C(N[C@H]1CCCCC/C=C\\C2C[C@@]2(C(=O)O)NC(=O)[C@@H]2C[C@@H](Oc3ccncc3)CN2C1=O)OC1CCCC1 (some centres unmarked)", "target": "RPS6KA1 N-terminal kinase domain", "assay": "binding, competition with immobilised ligand", "conditions": "1 µM", "quantity": "remaining binding", "result": "100%"}
{"SMILES": "C[C@H]1CCN(c2nccc(-c3cnn4ncccc34)n2)C1", "target": "RPS6KA1 C-terminal kinase domain", "assay": "binding, competition with immobilised ligand", "conditions": "1 µM", "quantity": "remaining binding", "result": "30%"}
{"SMILES": "C=CC(=O)Nc1cc(Nc2nccc(Nc3cc(Cl)c(F)cc3C(C)(C)O)n2)c(OC)cc1N1CC[C@@H](N(C)C)C1", "target": "RPS6KA1", "assay": "enzyme activity, inhibitor", "conditions": "1 µM", "quantity": "inhibition", "result": "9%"}
{"SMILES": "O=C(Nc1cnc(Oc2ccc(F)cc2)nc1)N1CCc2ncccc2[C@@H]1c1ccc(F)cc1", "target": "RPS6KA1 N-terminal kinase domain", "assay": "cell-free assay, competition with immobilised ligand", "conditions": "1 µM", "quantity": "remaining binding", "result": "71%"}
